From ChEMBL document CHEMBL4622989, “From Bacteria to Cancer: A Benzothiazole-Based DNA Gyrase B Inhibitor Redesigned for Hsp90 C-Terminal Inhibition” (ACS Med Chem Lett, 2020)
The source made the active and inactive calls. The calls are words filed in the database; no cut-off is given here.

Experiments:
MCF7 = assay: Antiproliferative activity against human MCF7 cells assessed as reduction in cell viability; type: functional, cell-based
SK-BR-3 = assay: Antiproliferative activity against human SKBR3 cells assessed as reduction in cell viability; type: functional, cell-based
Heat shock protein HSP90 [1] = target: T1, Heat shock protein HSP90 (Homo sapiens, UniProt P07900+P08238); assay: Inhibition of HSP90 at C-terminus in human SKBR3 cell lysates at 0.5 to 5 times antiproliferative EC50 after 24 hrs by Western blot analysis; type: cell-based; settings: SK-BR-3
In short: (§1)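 SKBr3 breast cancer cells were treated for 24 h and then lysed. Hsp90-dependent client proteins and Hsp70 in the lysates were analysed by Western blot. Geldanamycin at 500 nM served as the reference treatment. Blot images were quantified.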

Heat shock protein HSP90 [2] = target: T1, Heat shock protein HSP90; assay: Inhibition of HSP90 at C-terminus in human SKBR3 cell lysates assessed as induction of CDK4 protein degradation at 0.1 to 10 uM after 24 hrs by Western blot analysis; type: cell-based; settings: SK-BR-3; in short: as §1
Heat shock protein HSP90 [3] = target: T1, Heat shock protein HSP90; assay: Inhibition of HSP90 at C-terminus in human SKBR3 cell lysates assessed as induction of Raf1 protein degradation at 0.1 to 10 uM after 24 hrs by Western blot analysis; type: cell-based; settings: SK-BR-3; in short: as §1
Heat shock protein HSP90 [4] = target: T1, Heat shock protein HSP90; assay: Inhibition of HSP90 at C-terminus in human SKBR3 cell lysates assessed as induction of Her2 protein degradation at 0.1 to 10 uM after 24 hrs by Western blot analysis; type: cell-based; settings: SK-BR-3; in short: as §1
Heat shock protein HSP90 [5] = target: T1, Heat shock protein HSP90; assay: Inhibition of HSP90 at C-terminus in human SKBR3 cell lysates assessed as induction of AKT protein degradation at 0.1 to 10 uM after 24 hrs by Western blot analysis; type: cell-based; settings: SK-BR-3; in short: as §1
Heat shock protein HSP90 [6] = target: T1, Heat shock protein HSP90; assay: Inhibition of HSP90 at N-terminus in human SKBR3 cell lysates assessed as induction of heat shock response by measuring increase in HSP70 protein level at 0.1 to 10 uM after 24 hrs by Western blot analysis; type: cell-based; settings: sk-br-3, 24 h; in short: as §1

CCOC(=O)C(=O)Nc1nc2ccc(NC(=O)c3cc(Br)c[nH]3)cc2s1
EC50 (MCF7): 41.3 µM
EC50 (SK-BR-3): 27.9 µM

CC(=O)Nc1nc2ccc(NC(=O)c3cc(Br)c(Br)[nH]3)cc2s1
EC50 (MCF7): > 50 µM
EC50 (SK-BR-3): > 50 µM

CCOC(=O)C(=O)Nc1ccc2nc(NC(=O)c3cc4ccccc4[nH]3)sc2c1
EC50 (MCF7): 8.99 µM
EC50 (SK-BR-3): 5.41 µM

Cc1ccc2[nH]c(C(=O)Nc3nc4ccc(NC(=O)C(=O)c5ccccc5)cc4s3)cc2c1
EC50 (MCF7): > 50 µM
EC50 (SK-BR-3): > 50 µM

CCOC(=O)C(=O)Nc1nc2ccc(NC(=O)c3cc(Br)c(Br)[nH]3)cc2s1
EC50 (MCF7): 10.1 µM
EC50 (SK-BR-3): 3.59 µM

CCOC(=O)C(=O)Nc1ccc2nc(NC(=O)c3ccc4c(c3)OCO4)sc2c1
EC50 (MCF7): > 50 µM
EC50 (SK-BR-3): > 50 µM

CCOC(=O)C(=O)Nc1ccc2nc(NC(=O)c3ncccn3)sc2c1
EC50 (MCF7): > 50 µM
EC50 (SK-BR-3): > 50 µM

CCOC(=O)C(=O)Nc1ccc2nc(NC(=O)c3cc4ccc(OC)cc4[nH]3)sc2c1
EC50 (MCF7): > 50 µM
EC50 (SK-BR-3): 6.7 µM

CCOC(=O)C(=O)Nc1ccc2nc(NC(=O)c3cc(Br)c(Br)[nH]3)sc2c1
inhibition (Heat shock protein HSP90 [1]): Active
EC50 (MCF7): > 50 µM
EC50 (SK-BR-3): 2.41 µM

CCOC(=O)C(=O)Nc1ccc2nc(NC(=O)c3cc4cc(C)ccc4[nH]3)sc2c1
EC50 (MCF7): 10.1 µM
EC50 (SK-BR-3): 2.81 µM

CCOC(=O)C(=O)Nc1nc2ccc(NC(=O)c3ccccc3)cc2s1
EC50 (MCF7): > 50 µM
EC50 (SK-BR-3): 9.73 µM

CC(=O)C(=O)Nc1ccc2nc(NC(=O)c3cc4ccccc4[nH]3)sc2c1
EC50 (MCF7): > 50 µM
EC50 (SK-BR-3): > 50 µM

CCOC(=O)C(=O)Nc1ccc2nc(NC(=O)c3cc4cc(OC)ccc4[nH]3)sc2c1
EC50 (MCF7): 7.03 µM
inhibition (Heat shock protein HSP90 [2]): Active
inhibition (Heat shock protein HSP90 [3]): Active
inhibition (Heat shock protein HSP90 [4]): Active
inhibition (Heat shock protein HSP90 [5]): Active
inhibition (INH) (Heat shock protein HSP90 [6]): Not Active
EC50 (SK-BR-3): 0.86 µM

CCOC(=O)C(=O)Nc1ccc2nc(NC(=O)c3cc4cc(CC)ccc4[nH]3)sc2c1
EC50 (MCF7): 25.3 µM
EC50 (SK-BR-3): 20.6 µM

CCOC(=O)C(=O)Nc1nc2ccc(NC(=O)c3cc4ccccc4[nH]3)cc2s1
EC50 (MCF7): 11.2 µM
EC50 (SK-BR-3): 6.94 µM

CCOC(=O)C(=O)Nc1ccc2nc(NC(=O)c3ccc(OC)cc3)sc2c1
EC50 (MCF7): > 50 µM
EC50 (SK-BR-3): 10.7 µM

COc1ccc2[nH]c(C(=O)Nc3nc4ccc(NC(=O)C(=O)c5ccccc5)cc4s3)cc2c1
EC50 (MCF7): > 50 µM
EC50 (SK-BR-3): > 50 µM
